Test results from ChEMBL document CHEMBL2321856, “Optimizing small molecule inhibitors of calcium-dependent protein kinase 1 to prevent infection by Toxoplasma gondii” (J Med Chem, 2013).
Active and inactive are the calls of the source. The rule behind the calls is not given here.

Legend:
[1] = tested on: Toxoplasma gondii; assay: Antiparasitic activity against wild type tachyzoites of Toxoplasma gondii RH type 1 infected in HFF cells incubated for 20 mins prior to inoculation followed by compound washout at 4 hrs measured after 72 hrs by beta-galactoside reporter assay; assay type: functional, organism-based; conditions: RH type 1, HFF
In short: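 Type I RH 2F clone (β-gal) in confluent HFF, DMEM with 10% FBS. Compounds diluted from 10 mM DMSO stock into medium with 1% DMSO (also no-compound control). Parasites preincubated 20 min at room temperature with compound, 5×10^2/well added, spun ~300 g 5 min. Washed with warm PBS at 4 h, grown to 72 h. Triton X-100 lysis, chlorophenol red-β-D-galactopyranoside, A570. Triplicates; EC50 from variable-slope sigmoidal fit.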

[2] = Inhibition of Toxoplasma gondii RH full length CDPK1 expressed in Escherichia coli BL21(DE3) using syntide-2 peptide as substrate after 20 mins by ELISA; assay type: cell-free
In short: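 His-tagged recombinant CDPK1 purified by nickel affinity. Syntide-2-coated plates blocked with 3% BSA. Reaction run 20 min at 30°C in HEPES pH 7.5 with 10 mM MgCl₂, 2.5 mM CaCl₂, 0.1 mM EGTA and 1 mM DTT. Each enzyme used at its half-maximal-activity concentration with ATP at its own Km. Phosphopeptide detected by mAb MS-6E6/HRP-TMB at A450. Triplicates; IC50 from variable-slope sigmoidal fit.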

[3] = tested on: Liver microsomes; assay: Half life in rat liver microsomes by LC-MS analysis; assay type: ADME, Microsome
[4] = tested on: Liver microsomes; assay: Intrinsic clearance in rat liver microsomes assessed per mg of protein after 10 to 60 mins by LC-MS analysis in presence of NADPH; assay type: ADME, Microsome
[5] = tested on: Toxoplasma gondii; assay: Antiparasitic activity against Toxoplasma gondii harboring wild type CDPK1 infected in HFF cells incubated for 20 mins prior to infection followed by compound washout at 1 hr measured after 72 hrs by crystal violet staining method; assay type: functional, organism-based
In short: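 CDPK1-cKO parasites complemented with wild-type CDPK1, grown 72 h with 1 μg/ml ATc and kept in ATc throughout. Parasites pre-incubated 20 min at 37°C in DMEM/10% FBS with compound or 1% DMSO vehicle. 10⁵ per well added to confluent HFF, spun 300g for 2 min, infected 1 h at 37°C, then rinsed 5× with warm PBS. Grown 72 h with ATc; lysis read by crystal violet A570, as % of DMSO control.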

[6] = tested on: Toxoplasma gondii; assay: Ratio of growth inhibition of Toxoplasma gondii harboring wild type CDPK1 to growth inhibition of Toxoplasma gondii harboring CDPK1 G128M mutant; assay type: functional
[7] = tested on: Toxoplasma gondii; assay: Antiparasitic activity against trachyzoites of Toxoplasma gondii type 2 expressing Pru-LUC infected in Balb/c mouse assessed as host survival at 5 mg/kg, ip administered for 10 days measured on day 30; conditions: type II
[8] = tested on: Toxoplasma gondii; assay: Antiparasitic activity against Toxoplasma gondii type 2 expressing Pru-LUC infected in Balb/c mouse assessed reduction in number of tissue cysts in brain at 5 mg/kg, […] for 10 days measured after 30 days by fluorescently labeled lectin staining based microscopic analysis relative to control; assay type: functional, organism-based; design: dose 5 mg/kg; conditions: type II
[9] = tested on: Toxoplasma gondii RH; assay: Selectivity ratio of IC50 for Toxoplasma gondii RH CDPK1 G128A mutant to Toxoplasma gondii RH full length CDPK1
[10] = tested on: Toxoplasma gondii RH; assay: Selectivity ratio of IC50 for Toxoplasma gondii RH CDPK1 G128S mutant to Toxoplasma gondii RH full length CDPK1
[11] = tested on: Toxoplasma gondii; assay: Antiparasitic activity against tachyzoites of Toxoplasma gondii RH type 1 infected in HFF cells incubated for 4 hrs followed by compound washout measured after 72 hrs by beta-galactoside reporter assay; assay type: functional, organism-based; conditions: RH type 1, HFF
In short: (§1)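 RH type I 2F clone expressing β-gal; compounds from 10 mM DMSO stocks diluted in medium with 1% DMSO. Parasites preincubated with compound 20 min at room temperature, then 5×10^2/well added to confluent HFF in DMEM/10% FBS and centrifuged. Washed with warm PBS after 4 or 24 h, grown to 72 h. Lysed in 1% Triton X-100; 1 mM chlorophenol red-β-D-galactopyranoside, A570.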

[12] = tested on: Toxoplasma gondii; assay: Antiparasitic activity against tachyzoites of Toxoplasma gondii RH type 1 infected in HFF cells incubated for 24 hrs followed by compound washout measured after 72 hrs by beta-galactoside reporter assay; assay type: functional, organism-based; in short: as §1

CC(C)(C)n1nc(-c2cccc(OCc3c(Cl)cccc3Cl)c2)c2c(N)ncnc21
EC50 [1]: 4530 nM
IC50 [2]: 2470 nM

CC(C)n1nc(C(O)c2cccc(Cl)c2Cl)c2c(N)ncnc21 (stereo not drawn)
EC50 [1]: 9460 nM
t1/2 [3]: 20.2 min
CLint [4]: 0.068 mL/min/mg
IC50 [2]: 200 nM

CC(C)n1nc(Cc2cc(F)cc(F)c2)c2c(N)ncnc21
EC50 [1]: 2070 nM
IC50 [2]: 50.9 nM

CC(C)(C)n1nc(Cc2cccc(Cl)c2F)c2c(N)ncnc21
EC50 [1]: 360 nM
t1/2 [3]: 2.5 min
CLint [4]: > 0.35 mL/min/mg
IC50 [2]: 7.37 nM

CC(C)(C)n1nc(-c2ccc3c(c2)OCO3)c2c(N)ncnc21
EC50 [1]: 620 nM
IC50 [2]: 13.8 nM

CC(C)(C)n1nc(-c2cccc(OCc3ccccc3)c2)c2c(N)ncnc21
EC50 [1]: 11600 nM
IC50 [2]: 374 nM

CC(C)(C)n1nc(Cc2cccc(Br)c2)c2c(N)ncnc21
EC50 [1]: 380 nM
t1/2 [3]: 3 min
CLint [4]: > 0.35 mL/min/mg
IC50 [2]: 9.64 nM

CC(C)n1nc(Cc2cccc(Cl)c2F)c2c(N)ncnc21
EC50 [1]: 1400 nM
IC50 [2]: 1.43 nM

CC(C)(C)n1nc(Cc2ccc(F)c(Cl)c2)c2c(N)ncnc21
EC50 [1]: 410 nM
t1/2 [3]: 4 min
CLint [4]: > 0.35 mL/min/mg
IC50 [2]: 8.47 nM

CC(C)(C)n1nc(Cc2cc(Cl)ccc2F)c2c(N)ncnc21
EC50 [1]: 920 nM
t1/2 [3]: 5.5 min
CLint [4]: 0.25 mL/min/mg
IC50 [2]: 12.5 nM

CC(C)(C)n1nc(-c2cccc(Oc3ccccc3)c2)c2c(N)ncnc21
EC50 [1]: 1320 nM
IC50 [2]: 26.6 nM

CC(C)n1nc(C(F)c2cccc(Cl)c2Cl)c2c(N)ncnc21 (stereo not drawn)
EC50 [1]: 2630 nM
t1/2 [3]: 12.9 min
CLint [4]: 0.107 mL/min/mg
IC50 [2]: 13.6 nM

CC(C)n1nc(Cc2ccc(F)c(Cl)c2)c2c(N)ncnc21
EC50 [1]: 560 nM
IC50 [2]: 13.1 nM

CC(C)(C)n1nc(-c2cccc3ccccc23)c2c(N)ncnc21
EC50 [1]: 700 nM

CC(C)n1nc(Cc2cc(F)cc(Cl)c2)c2c(N)ncnc21
EC50 [1]: 180 nM
Activity [5]: Active
t1/2 [3]: 2.4 min
CLint [4]: > 0.35 mL/min/mg
Ratio [6]: 100
IC50 [2]: 4.59 nM

CC(C)(C)n1nc(Cc2cc(F)cc(Cl)c2)c2c(N)ncnc21
EC50 [1]: 430 nM
IC50 [2]: 13.2 nM

CC(C)n1nc(Cc2cccc(Cl)c2Cl)c2c(N)ncnc21
Activity [7]: Active
EC50 [1]: 250 nM
Activity [5]: Active
t1/2 [3]: 7 min
CLint [4]: 0.19 mL/min/mg
Ratio [6]: 100
IC50 [2]: 2.38 nM
Activity [8]: Active

CC(C)n1nc(Cc2cc(Cl)ccc2F)c2c(N)ncnc21
EC50 [1]: 6730 nM
IC50 [2]: 92.4 nM

Cc1cccc(Cc2nn(C(C)(C)C)c3ncnc(N)c23)c1
Activity [7]: Active
Ratio IC50 [9]: 3
EC50 [1]: 110 nM
Activity [5]: Active
Ratio IC50 [10]: 5.6
Ratio [6]: 100
IC50 [2]: 3.99 nM
Activity [8]: Active
EC50 [11]: 100 nM

CC(C)(C)n1nc(Cc2ccc3ccccc3c2)c2c(N)ncnc21
EC50 [1]: 1940 nM
IC50 [2]: 35.4 nM

CC(C)(C)n1nc(Cc2cccc(Cl)c2Cl)c2c(N)ncnc21
EC50 [1]: 380 nM
IC50 [2]: 3.38 nM

CC(C)(C)n1nc(Cc2cccc3ccccc23)c2c(N)ncnc21
EC50 [1]: 1310 nM

CCc1nc(N)nc(N)c1-c1ccc(Cl)cc1
Activity [12]: Active

CC(C)(C)n1nc(Cc2cccc(I)c2)c2c(N)ncnc21
EC50 [1]: 1120 nM
IC50 [2]: 12.9 nM

CC(C)(C)c1ccc(-c2nn(C(C)(C)C)c3ncnc(N)c23)cc1
EC50 [1]: 3770 nM
IC50 [2]: 1310 nM

CC(C)(C)n1nc(Cc2cc(F)cc(F)c2)c2c(N)ncnc21
Activity [7]: Active
EC50 [1]: 610 nM
Activity [8]: Active

CC(C)(C)n1nc(Cc2cccc(Cl)c2)c2c(N)ncnc21
Activity [7]: Active
EC50 [1]: 30 nM
Activity [5]: Active
Activity [8]: Active
